A short description of assay [1]: The compound was tested for cytotoxicity against BSC1 cell. It counts as functional, cell-based. Particulars: Cercopithecidae, BSC-1. The gist of the method: (§1)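 Visual cytotoxicity was scored on uninfected cells in the plaque-reduction plates: BSC-1 (HSV-1 assay) or HFF (HCMV assay), both grown in MEM(E) with 10% FBS. Cells were examined at 35- and 60-fold magnification and scored 0 to 4+ on the day of staining for plaque counting. The highest concentration tested was 100 μM.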

For assay [2], the system named is Human alphaherpesvirus 1. As to the kind of experiment: Antiviral activity against Herpes simplex virus type 1 determined by plaque reduction assay. It counts as functional, organism-based.
For assay [3], the system named is Cytomegalovirus. As to the kind of experiment: Inhibitory activity against human cytomegalovirus determined by plaque reduction assay. Format: functional, organism-based. The note with it: Human betaherpesvirus 5.
Assay [4] relates to HFF. Put plainly: The compound was tested for cytotoxicity against human foreskin fibroblast cell. It counts as functional, cell-based. The gist of the method: as §1
Assay [5] is described as follows: Average percent inhibition of DNA, RNA, and protein synthesis determined in KB cells. Format: functional, cell-based. The note with it: Homo sapiens. The gist of the method: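 KB cells (human oral epidermoid carcinoma) grown in MEM(H) with 5% FBS. Cytotoxicity was measured as inhibition of radioactive precursor incorporation into DNA, RNA and protein. An I50 for each was obtained by linear regression against log concentration, and the three I50 values were averaged. The highest concentration tested was 100 μM.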

Assay [6] is described as follows: The compound was tested for cytotoxicity against BSC-1 cells. Format: functional, cell-based. The note with it: Cercopithecidae. The method, boiled down: as §1

pIC50: −log10 of the molar value.

`CSc1nc(N)c2ccn(COCCO)c2n1`: the pIC50 in assay [1], in assay [2], in assay [3] and in assay [4] was < 4.00 each time.

Regarding `OCCOCn1ccc2c(Cl)nc(Cl)nc21`, the pIC50 in assay [1] was < 4.00; in assay [2] it was < 4.00; in assay [3], 4.43; in assay [4], 4.00.

As for `Nc1nc(O)nc2c1ccn2COCCO`, the negative-log IC50 (pIC50) in assay [1], in assay [2], in assay [3] and in assay [4] was < 4.00 in each case.

On to `Nc1nc(N)c2ccn(COCCO)c2n1`, for which the pIC50 in assay [1], in assay [2], in assay [3] and in assay [4] was < 4.00 throughout.

For `CC(=O)Nc1nc(Cl)c2ccn(COCCO)c2n1`, the negative logarithm of the IC50 (pIC50) was 3.95 in assay [5]; < 4.00 in assay [1]; < 4.00 in assay [2]; < 4.00 in assay [3]; < 4.00 in assay [4].

As for `Nc1nc2c(ncn2COCCO)c(=O)[nH]1` [ACYCLOVIR], the pIC50 in assay [5] was < 4.00; in assay [1] it was < 4.00; in assay [3], 4.20; in assay [4] it was < 4.00.

With `CC(=O)OCCOCn1ccc2c(Cl)nc(Cl)nc21`, the negative logarithm of the IC50 (pIC50) in assay [1] was < 4.00; in assay [2] it was < 4.00; in assay [3], 4.40; in assay [4], 4.00.

On to `CS(=O)(=O)c1nc(N)c2ccn(COCCO)c2n1`, for which the pIC50 in assay [1], in assay [2], in assay [3] and in assay [4] was < 4.00 throughout.

On to `Nc1nc(Cl)nc2c1ccn2COCCO`, for which the negative-log IC50 (pIC50) in assay [1], in assay [2], in assay [3] and in assay [4] was < 4.00 throughout.

As for `CSc1nc(Cl)c2ccn(COCCOC(C)=O)c2n1`, the pIC50 is < 4.00 in assay [6]; 4.48 in assay [5]; < 4.00 in assay [2]; < 4.00 in assay [3]; 4.00 in assay [4].

For `CSc1nc(Cl)c2ccn(COCCO)c2n1`, the negative logarithm of the IC50 (pIC50) was < 4.00 in assay [1], < 4.00 in assay [2], < 4.00 in assay [3] and 4.52 in assay [4].

On to `Nc1nc2c(ncn2COC(CO)CO)c(=O)[nH]1` [GANCICLOVIR], for which the negative-log IC50 (pIC50) in assay [5] is 3.00; in assay [1], < 4.00; in assay [3], 5.06; in assay [4], < 4.00.

Consider `Nc1ncnc2c1ccn2COCCO`, for which the negative-log IC50 (pIC50) in assay [5], in assay [1], in assay [2], in assay [3] and in assay [4] was < 4.00 in each case.

For `COc1nc(N)c2ccn(COCCO)c2n1`, the negative-log IC50 (pIC50) in assay [1], in assay [2], in assay [3] and in assay [4] was < 4.00 each time.

The term pIC50 denotes the negative decadic logarithm of the IC50, by convention in mol/L. Low values mean a high IC50, high ones a low IC50.

These data come from ChEMBL document CHEMBL1124273, “Synthesis and antiviral activity of certain 4-substituted and 2,4-disubstituted 7-[(2-hydroxyethoxy)methyl]pyrrolo[2,3-d]pyrimidines” (J Med Chem, 1988).
